# PglD DTNB – inhibitors of Campylobacter jejuni PglD acetyltransferase | purified PglD enzyme, DTNB colorimetric CoA detection | inhibition, % at 12.5 µM | 360,000 tested, 0.098% active | AID 602405; in the data active means inhibition above about 16%, passing the limit was not always enough; inconclusive means no clear call, values can overlap the other calls
# Statin myotox sup – suppression of simvastatin myotoxicity; C2C12 myotubes + simvastatin, ATP luminescence, 48 h; scaled: DMSO 0, geranylgeraniol control 100; rescue of ATP level, % at 7.49 µM; 330,000 tested, 0.78% active;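 active means mean ATP rescue above about 67%, or every replicate alone reaching that limit, limit read from the data, passing the limit was not always enough; inconclusive means no clear call, values can overlap the other calls; inactive means mean under the limit and some replicate under it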;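 further: myotubes were challenged with 10 µM simvastatin during compound exposure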
# Xi reactivation – activators of X-chromosome reactivation in mouse fibroblasts. activation, % at 7.58 µM. 360,000 tested, 0.055% active. AID 743238. XiGFP mouse fibroblasts, % GFP-positive cells imaging, 3 d; cells co-treated with 5-aza-dC sensitizer; scaled so ellipticine positive control = 100%;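 active means mean normalized replicate activation at least 10% and every replicate at or above 10%; inconclusive means only one of the two criteria met; inactive means mean below 10% and not all replicates reach 10%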;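 further: 0% = median of on-plate neutral control wells and 100% = ellipticine 6 µM median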
#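 Material: SV40-immortalized XiGFP fibroblast cells, line 68-5-11 | Buffer or medium: DMEM containing 5-aza-dC | Dosing: One concentration, pinned | Times: 3 d treatment, 15 min room-temperature fixation | Controls: Ellipticine 6 µM positive control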
# E-selectin induc – induces E-selectin expression in human endothelial cells | P16581 | HUVEC E-selectin immunofluorescence imaging; normalized: neutral wells 0, TNF-alpha wells 100 | activation, % at 7.58 µM | 260,000 tested, 0.37% active | AID 686992;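 active means mean E-selectin-positive cell signal at least 10% of the positive control, reached in at least 60% of replicates, without over 20% cell loss; inconclusive means no rule given, readout overlaps actives, possibly toxicity-flagged; inactive means the rest, including those meeting only one limit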
# Target sequence (P16581 whole entry, looked up): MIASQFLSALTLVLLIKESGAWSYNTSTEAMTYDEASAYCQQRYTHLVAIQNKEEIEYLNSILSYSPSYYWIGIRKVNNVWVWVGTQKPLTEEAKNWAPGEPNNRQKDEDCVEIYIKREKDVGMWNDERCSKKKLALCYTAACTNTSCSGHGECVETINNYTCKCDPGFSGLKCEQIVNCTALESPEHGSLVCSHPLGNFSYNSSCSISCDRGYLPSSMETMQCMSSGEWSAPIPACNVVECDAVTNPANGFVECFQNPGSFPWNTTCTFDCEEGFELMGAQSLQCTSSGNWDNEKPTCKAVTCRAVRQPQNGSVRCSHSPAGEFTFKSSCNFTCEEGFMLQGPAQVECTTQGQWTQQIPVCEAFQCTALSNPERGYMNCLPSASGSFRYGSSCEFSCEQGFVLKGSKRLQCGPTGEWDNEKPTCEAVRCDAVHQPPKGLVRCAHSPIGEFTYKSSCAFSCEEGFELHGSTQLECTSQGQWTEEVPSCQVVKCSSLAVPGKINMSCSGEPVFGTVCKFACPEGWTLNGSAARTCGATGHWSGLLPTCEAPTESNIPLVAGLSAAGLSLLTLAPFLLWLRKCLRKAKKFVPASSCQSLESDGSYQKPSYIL
#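 material = human umbilical vein endothelial cells (HUVEC), E-selectin induction | quantity = 3,000 cells/well | medium = EGM-2 growth medium on 0.1% gelatin-coated wells | technique = immunofluorescence imaging | read-out basis = % PE-positive cells | control set = TNF-alpha positive control, DMSO neutral control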
# DENV2 CPE – inhibitors of DENV2 cytopathic effect; DENV2-infected cells, cytopathic effect rescue, plate reader; CPE inhibition, % at 9.99 µM; 350,000 tested, 1.7% active; in the data active means CPE inhibition above about 20%, passing the limit was not always enough; inconclusive means no clear call, values can overlap the other calls; tested in BHK-21 cells;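 further: 0% = median of neutral control wells and 100% = median of positive control wells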
# FGF22 binding-1 – binders of recombinant human FGF22 by thermal shift. AID 651658. activity (Tm shift, normalised), % at 9.99 µM. Q9HCT0. SYPRO orange fluorescence; percent of sucrose octasulfate shift, DMSO zero. 340,000 tested, 1.5% active;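 active means mean Tm shift, scaled 0 neutral to 100 positive control, at about 1.3% or above, every replicate too, limit read from the data; inconclusive means no clear call, values can overlap the other calls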
# Target sequence (Q9HCT0 whole entry, looked up): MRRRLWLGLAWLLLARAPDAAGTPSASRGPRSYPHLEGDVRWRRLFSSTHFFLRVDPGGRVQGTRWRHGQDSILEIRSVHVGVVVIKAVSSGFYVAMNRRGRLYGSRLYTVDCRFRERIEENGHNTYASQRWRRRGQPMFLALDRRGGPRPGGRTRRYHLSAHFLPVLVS
# FGF22 binding-2 – binds human FGF22 shifting its melting temperature | thermal shift activity, °C (ΔTm) at 38 µM | AID 720646 | shares compounds with FGF22 binding-1 | recombinant FGF22 thermal shift, SYPRO orange fluorescence | 1,000 tested, 2% active;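 active means fitted rise in melting shift crosses a set limit at or below the top valid dose tested; inconclusive means flat fit at mid-level activity, or a poor quality fit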
# FGF22 TSA – binds human FGF22 shifting its melting temperature. AID 743017. 50 tested, under 10 active. Thermal shift assay, SYPRO orange, melting temperature shift. shares compounds with FGF22 binding-1. Tm shift (activity), % at 38 µM;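 active means compounds whose fitted dose curve of melting temperature shift rises past a set threshold within the tested doses; inconclusive means flat curve at moderate activity, or poor curve fit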
# SYPRO no-protein – counter-screen for FGF22 binders: compound-only thermal shift, no protein | shares compounds with FGF22 binding-1 | compound-only SYPRO orange thermal shift counter-screen | AC50, µM (highest dose often 38 µM) | 1,000 tested, 2% active | AID 743019;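 active means rising signal whose fitted curve reaches the 0.54 level within the top valid dose, showing a melting point, actives reach about 13 µM in these data; inactive means the rest, including activity in the opposite direction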; further: value is where the raw curve crosses a fixed level and not half-maximal
# The depositor's hits bear a star; i = inactive; ? = inconclusive; . = no result given; [ ] = remark or other dose. Rows were chosen to be rich in hits. Some 3.3% of all compounds tested hit in one or more screens of this group.
SMILES,PglD DTNB,Statin myotox sup,Xi reactivation,E-selectin induc,DENV2 CPE,FGF22 binding-1,FGF22 binding-2,SYPRO no-protein,others
CC(C)NC(=O)N1CC[C@@H]2[C@H]1c1cc(Br)ccc1N(C)[C@H]2CO,1.1,13.1,0.2,0.5,?,-0.1,.,.,
Cc1[nH]c2ccccc2c1C(=O)C(=O)NCCOc1ccccc1,.,.,-0.1,.,0.7,17.1*,0.084,i,
CCCC(=O)Nc1ccc2c(c1)OC[C@@H](C)N(C(=O)c1ccncc1)C[C@@H](C)[C@@H](OC)CN(C)C2=O,0.3,-5.6,0.1,0.2,5.7,0.0,.,.,
O=C(C[C@H]1CC[C@@H]2[C@H](COC[C@H](O)CN2S(=O)(=O)c2cccc(Cl)c2)O1)Nc1ccccc1,-2.0,2.5,0.3,0.3,1.9,1.4*,0.041[42 µM],i,FGF22 TSA=0.0
COc1ccc(S(=O)(=O)N2CCN(C)CC2)cc1NC(=O)c1ccccc1F,-3.6,-14.1,-0.1,.,-6.7,-0.1,.,.,
C[C@@H]1CN([C@@H](C)CO)C(=O)c2cc(NS(C)(=O)=O)ccc2O[C@@H]1CN(C)Cc1ccc2c(c1)OCO2,11.0,6.5,0.0,0.1,5.8,1.9*,-0.115,i,
O=C(NNC(=O)C1CCN(S(=O)(=O)c2ccccc2C(F)(F)F)CC1)c1ccccc1O,-2.2,-9.5,0.4,.,-2.4,2.6*,-0.147,i,
O=C(c1ccc2c(c1)OCO2)N1CC(=O)N2[C@@H](CO)[C@H](c3ccc(C#CCC4CCCC4)cc3)[C@@H]2C1,.,.,0.2,-0.9,9.1,1.8*,-0.027,i,
C[C@H](CO)N1C[C@H](C)[C@H](CN(C)Cc2ccccc2)Oc2c(NC(=O)C3CC3)cccc2C1=O,-9.9,3.3,-0.1,-20.0,-2.0,0.2,.,.,
C[C@H]1CN([C@@H](C)CO)C(=O)c2cc(NS(=O)(=O)c3ccccc3)ccc2O[C@@H]1CN(C)C,-16.3,-8.2,.,.,0.4,1.4*,0.038,i,
C[C@H](CO)N1C[C@H](C)[C@H](CN(C)C(=O)CC2CC2)Oc2ncc(C#CC3(O)CCCC3)cc2C1=O,-0.2,21.3,-0.3,-0.3,-2.5,1.4*,-0.086,i,
COc1ccc2oc(C(=O)OCC(=O)N3CCN(S(=O)(=O)c4ccc(C)cc4)CC3)c(C)c2c1,4.5,24.6,0.0,0.1,12.5,0.0,.,.,
Cc1ccc(S(=O)(=O)Nc2ccc3c(c2)C(=O)N([C@@H](C)CO)C[C@H](C)[C@@H](CN(C)CC2CCCCC2)O3)cc1,1.7,20.6,0.5,1.4,-8.5,1.5*,0.155[42 µM],i,
O=C(c1ccccc1)N1CC(=O)N2[C@H](C1)[C@@H](c1ccc(C#CC3CC3)cc1)[C@@H]2CO,.,.,0.0,0.0,-14.8,1.8*,0.055[42 µM],i,
O=c1c2cc([N+](=O)[O-])cc([N+](=O)[O-])c2[nH]n1-c1ccccc1,-3.3,-1.7,0.0,0.3,3.1,1.8*,0.257,i,
CC(=O)N1[C@H](C(=O)NCC2CC2)[C@@H](CO)[C@@H]2Cn3c(ccc(-c4ccccc4F)c3=O)[C@@H]21,0.4,0.5,0.6,-1.5,-3.0,-0.1,.,.,
CCNC(=O)C[C@H]1C=C[C@@H](NC(=O)NC2CCCCC2)[C@H](CO)O1,-5.5,-1.3,-0.5,0.4,-2.8,-0.2,.,.,
Cc1ccc(S(=O)(=O)N2C[C@@H](O)COC[C@@H]3O[C@@H](CC(=O)NCc4ccc(Cl)c(Cl)c4)CC[C@H]32)cc1,-0.5,-20.6,0.1,0.0,-8.7,1.4*,0.101[42 µM],i,FGF22 TSA=-0.2
CCCC(=O)Nc1ccc2c(c1)C(=O)N(C)C[C@@H](OC)[C@@H](C)CN(C(C)=O)[C@H](C)CO2,0.5,-17.6,-0.6,0.1,-21.2,0.2,.,.,
C[C@H](CO)N1C[C@H](C)[C@H](CN(C)S(C)(=O)=O)Oc2ccc(NS(=O)(=O)c3cccs3)cc2C1=O,-5.9,-10.8,0.1,0.7,14.0,0.0,.,.,
C[C@H]1CN([C@@H](C)CO)C(=O)c2cc(NS(=O)(=O)c3ccccc3)ccc2O[C@@H]1CN(C)Cc1ccc(C(=O)O)cc1,-2.0,.,0.1,-0.1,-5.8,1.3*,0.095,i,
Cc1ccc(S(=O)(=O)Nc2ccc3c(c2)CC(=O)N([C@H](C)CO)C[C@@H](C)[C@H](CN(C)C(=O)Nc2ccccc2)O3)cc1,-3.8,29.2,0.4,0.1,8.4,2.2*,0.134,i,
CC(C)c1ccc(NC2CCCN(C(=O)c3cc(C(C)C)[nH]n3)C2)cc1 (configuration not stated),-2.0,-7.8,0.0,.,1.4,27.9*,0.201,i,
C[C@@H]1CN([C@H](C)CO)C(=O)c2cccc(NC(=O)c3ccc(-c4nccs4)cc3)c2O[C@H]1CN(C)C(=O)Nc1cccc2ccccc12,3.3,8.8,-0.4,.,6.9,-0.1,.,.,
C[C@H](CO)N1C[C@H](C)[C@H](CN(C)Cc2ccc(C(F)(F)F)cc2)Oc2ccc(NS(=O)(=O)c3ccccc3)cc2CC1=O,2.4,-0.1,0.3,5.6,4.8,0.1,.,.,
SMILES,PglD DTNB,Statin myotox sup,Xi reactivation,E-selectin induc,DENV2 CPE,FGF22 binding-1,FGF22 binding-2,SYPRO no-protein,others
CC(=O)N(C)C[C@@H]1Oc2ncc(C#CC(C)(C)O)cc2C(=O)N([C@@H](C)CO)C[C@H]1C,-0.2,2.2,-0.9,0.3,20.1*,1.6*,-0.045,i,
C[C@H](CO)N1C[C@H](C)[C@@H](CN(C)C(=O)Nc2ccccc2)OCCCC[C@H](C)Oc2ccc(NC(=O)c3ccccc3)cc2C1=O,-1.5,.,0.0,.,-10.6,0.7,.,.,
O=C(N/N=C/c1c[nH]c2ccc(Br)cc12)C1CC1,.,.,0.0,4.0,2.9,2.2*,-0.072,i,
CNC(=O)Nc1cccc(C(F)(F)F)c1,.,2.4,.,.,.,.,.,.,
COc1ccc(S(=O)(=O)N[C@@H]2C=C[C@H](CC(=O)NCCc3ccccc3)O[C@@H]2CO)cc1,-2.4,5.8,0.2,0.9,-0.7,1.4*,0.093[42 µM],i,
O=C(Nc1ccccc1)O/N=C/c1ccc(F)cc1,-0.8,-8.1,-0.1,.,13.5,1.4*,-0.08,i,
Cc1cc(Cl)c(S(=O)(=O)NCc2ccccc2)cc1OCC(N)=O,2.1,5.3,.,.,.,.,.,.,
C[C@@H]1CN([C@@H](C)CO)C(=O)c2cc(NS(=O)(=O)c3cn(C)cn3)ccc2O[C@@H]1CN(C)C(=O)Nc1ccccc1,0.0,.,-0.9,0.0,5.8,-0.3,.,.,
C[C@@H]1CN([C@H](C)CO)S(=O)(=O)c2ccc(C3=CCCC3)cc2O[C@@H]1CN(C)C(=O)Nc1ccc2c(c1)OCO2,-1.4,23.7,-0.1,0.8,16.8,1.2*,-0.492,i,
